According to article PMC8266733 (Acta physiologica (Oxford, England), 2021):
Entries after “also recorded” stand apart in the source; their conditions may differ.

What was measured:
[1] = system: Hela-Parkin or Hela-Parkin/USP30 cells
[2] = target: T1, USP30 (Homo sapiens, UniProt Q70CQ3); experiment: TOM20 ubiquitination and turnover; assay type: cell-based
T1 sequence (Q70CQ3 1-517): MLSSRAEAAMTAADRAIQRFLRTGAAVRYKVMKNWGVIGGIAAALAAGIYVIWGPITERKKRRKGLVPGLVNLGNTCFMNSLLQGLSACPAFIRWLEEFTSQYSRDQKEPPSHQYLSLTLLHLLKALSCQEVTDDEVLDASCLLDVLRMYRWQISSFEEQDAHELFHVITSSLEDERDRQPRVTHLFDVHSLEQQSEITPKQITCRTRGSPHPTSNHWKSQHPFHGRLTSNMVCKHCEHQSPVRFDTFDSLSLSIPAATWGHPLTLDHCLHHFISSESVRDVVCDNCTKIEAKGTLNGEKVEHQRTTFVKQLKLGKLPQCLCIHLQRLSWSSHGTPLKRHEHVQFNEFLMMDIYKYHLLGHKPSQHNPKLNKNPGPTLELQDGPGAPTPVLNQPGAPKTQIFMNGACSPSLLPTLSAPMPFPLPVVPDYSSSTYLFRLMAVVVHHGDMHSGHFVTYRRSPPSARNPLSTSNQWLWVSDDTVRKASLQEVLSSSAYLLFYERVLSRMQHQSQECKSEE
Outline: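 HeLa-Parkin cells, with or without lentivirally expressed Myc-USP30, were pretreated with test compound at several concentrations. They were then exposed to 5 μM oligomycin plus 5 μM antimycin A for up to 18 h, with 10 μM QVD during 18 h exposures. RIPA lysates (pH 8.0, on ice) were immunoblotted for ubiquitinated TOM20, TOM20, TOM40 and TIM23 with infrared detection. Three independent experiments.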

[3] = system: HeLa-Parkin cells expressing USP30; experiment: FACS analysis of A/O-induced mitophagy using mt-Keima fluorescence; assay type: cell-based
Outline: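 HeLa-Parkin and HeLa-Parkin cells with lentivirally expressed Myc-USP30, stably expressing mt-Keima, grown in DMEM/10% FBS. Pretreated with DMSO or test compound at 3 μg/ml, then exposed to 1 μM oligomycin plus 1 μM antimycin A for 1.5 h (legend: 2 h). Cells were trypsinized, PBS-washed and resuspended in PBS. Flow cytometry scored cells with lysosomal (pH 4) mt-Keima.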

[4] = system: Hela cells, Hela cells expressing YFP-Parkin and PINK1 KO Hela cells expressing YFP-Parkin; assay type: cell-based
Outline: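 Parental HeLa, HeLa stably expressing YFP-Parkin, and PINK1 KO HeLa expressing YFP-Parkin were pretreated with test compound at 1 or 3 μg/ml. They were then given 5 μM oligomycin plus 5 μM antimycin A; the 18 h exposure included 10 μM QVD. Cells were lysed on ice in RIPA buffer (pH 8.0, protease inhibitors) and blotted for TOM20 ubiquitination, TOM20 and NDP52. Infrared secondaries were imaged; three independent experiments.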

[5] = system: Hela-Parkin and Hela-Parkin cells expressing USP30; experiment: Seahorse assay of oxygen consumption; assay type: cell-based; settings: 24 h of ST-539 treatment at high dose
[6] = system: WT and Mfn2−/− MEF cells; experiment: Mitochondrial morphology by confocal microscopy; assay type: cell-based, mouse; settings: 3 or 10 μg/ml ST-539, 24 h
[7] = Plasma pharmacokinetics after i.p. injection, LC-MS/MS; assay type: in vivo; settings: 25 mg/kg i.p., mice
Outline: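 Adult male mice were dosed once at 25 mg/kg i.p. with test compound in 1% DMSO/sesame oil. Serial blood was taken at 0.083, 0.25, 0.5, 1, 2, 4 and 8 h, with terminal cardiac puncture at 24 h, into K2EDTA tubes kept on ice. Plasma was frozen at −70 °C and assayed by LC-MS/MS (n=3 per time point). Parameters were derived from the concentration-time curve.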

[8] = Tissue concentrations 24 hours post-dose, LC/MS/MS; assay type: in vivo; settings: 25 mg/kg i.p., Male C57BL/6 Mice
Outline: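 Mice were given a single 25 mg/kg i.p. dose of test compound in 1% DMSO/sesame oil and euthanized at 24 h. Transcardial perfusion preceded brain collection; heart was also harvested. Tissues were rinsed in cold distilled water, blotted dry, weighed and stored on dry ice. Concentrations (ng/g) were measured by LC/MS/MS.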

[9] = system: mt-Keima mice; experiment: In vivo mitophagy in mt-Keima mice
Outline: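 mt-Keima mice of both sexes received test compound in 1% DMSO/sesame oil at 25 mg/kg/day i.p. for five doses; controls got vehicle (n=4 control, n=5 treated). In heart and liver sections, mt-Keima was excited sequentially at 458 and 561 nm with 570–695 nm emission. Four images per tissue were averaged and normalized to the control mean (set to one). Heart and liver LC3 I/II were immunoblotted against actin.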

[10] = system: mt-Keima mice; settings: mouse, in vivo
[11] = target: T1, USP30; settings: this compound and similar structures; cited from earlier work

## N#CC(C#N)=NNc1ccc(OC(F)(F)F)cc1 [FCCP, Carbonyl cyanide-p-trifluoromethoxyphenylhydrazone]
[1]
  TMRM staining (mitochondrial membrane potential): significant loss of staining

## CC(C)(C)NS(=O)(=O)c1cccc2c(NC(=O)C(Cc3ccccc3)NC(=O)c3ccccc3)cccc12 (stereo not shown) [ST-539]
[2]; 18h A/O treatment, Hela-Parkin cells overexpressing USP30
  TIM23 and TOM40 degradation: restored TIM23 and TOM40 degradation
[2]; A/O treatment, ST-539 at indicated concentrations
  TOM20 ubiquitination versus ST-539 dosage: close correlation
[2]; ST-539 at 10 μg/ml, A/O treatment, in the presence of USP30
  loss of TOM20 protein level: ~ 90%
[3]; ST-539 3μg/ml prior to A/O, HeLa-Parkin cells expressing USP30
  A/O induced mitophagy (lysosomal positive mt-Keima): restored A/O induced mitophagy
[3]; cellular studies, no mitochondrial stress
  mitophagy in the absence of mitochondrial stress: minimal change
[4]; cells expressing ectopic Parkin and endogenous PINK1, ST-539 1 or 3μg/ml
  A/O induced TOM20 ubiquitination and decline in TOM20 level: further potentiated
[4]; long term treatment (18 h), 3μg/ml ST-539, WT Hela or PINK1 KO cells
  TOM20 ubiquitination independent of PINK1/Parkin: did not promote TOM20 ubiquitination
[5]
  basal and maximal respiration: slight increase
[6]; Mfn2−/− MEF cells
  elongation of mitochondria: did not induce the elongation of mitochondria significantly
[6]; wild type MEFs
  mitochondrial morphology: failed to change the mitochondrial morphology
[7]
  AUC0-inf: 4240 ng·h/mL
  AUC0-last: 4162 ng·h/mL
  Cmax: 1427 ng/mL
  MRT0-inf: 4.27 h
  MRT0-last: 3.86 h
  Tlast: 24.0 h
  Tmax: 1.33 h
  area under the plasma drug concentration-time curve (AUC): ~ 4.2 μg•h/ml
  maximum plasma concentration (Cmax): about 1.4 μg/ml
[8]
  Tissue concentration, Brain, Mean: 17.4 ng/g
  Tissue concentration, Heart, Mean: 37.0 ng/g
[9]; 25mg/kg/day for 5 days, heart versus control hearts
  LC3-II/LC3-I ratio (LC3 I/II immunoblotting): increase; also recorded: increased levels of LC3-II
[9]; 25mg/kg/day i.p. for 5 days, heart
  cardiac mitophagy (mt-Keima red signal in the heart tissue): marked induction of the red signal
[9]; 25mg/kg/day i.p. for 5 days, hippocampus (data not shown)
  mitophagic flux in the hippocampus of the brain: remains unchanged
[9]; 25mg/kg/day i.p. for 5 days, liver
  mitophagic flux in the liver: remains unchanged
[10]
  safety of the current dosage in mice: appears to be safe
[11]
  inhibition of USP30 enzyme function in vitro: selectively inhibit USP30 enzyme function
